Marks after values point to notes of the source that are not given here.
How the values were obtained:
Assay type in all cases: cell-based
Feline Herpes virus = assay: organism not typed; details: CRFK, read-out: EC50 Feline Corona Virus
C. albicans and A. niger = assay: Average antifungal activity; details: average antifungal activity (pMICca + pMICan)/2
Reovirus-1 = assay: organism not typed; details: Vero, read-out: EC50 Reovirus-1
Candida albicans = assay: MIC by tube dilution method; details: observed, C. albicans, 37 °C 48 h
Aspergillus niger = assay: MIC by tube dilution method; details: observed, A. niger, 25 °C 7 d
[1] = tested on: S. aureus, B. subtilis and E. coli; assay: Average antibacterial activity; details: average antibacterial activity (pMICsa + pMICbs + pMICec)/3
Escherichia coli = assay: MIC by tube dilution method; details: observed, E. coli, 37 °C 24 h
In short: (§1)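 Test compound is diluted in double strength nutrient broth (I.P.) by tube dilution, with ciprofloxacin as reference. Samples incubated at 37 °C for 24 h. MIC is the lowest concentration inhibiting microbial growth, transformed into pMIC for analysis.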

Para-influenza-3 virus = assay: organism not typed; details: Vero, read-out: EC50 Para-influenza-3 virus
Bacillus subtilis = assay: MIC by tube dilution method; details: observed, B. subtilis, 37 °C 24 h
In short: as §1

HEL cells = assay: Cytotoxicity in uninfected cell cultures; details: microscopically detectable alteration of cell morphology
In short: (§2)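 Uninfected cell cultures are exposed to serial dilutions of test compound in parallel with the virus cytopathicity assays. Cells are examined microscopically. Minimum cytotoxic concentration is the lowest concentration causing a microscopically detectable alteration of normal cell morphology.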

Staphylococcus aureus = assay: MIC by tube dilution method; details: observed, S. aureus, 37 °C 24 h
Vero cells = assay: Cytotoxicity in uninfected cell cultures; details: cell morphology
In short: as §2

[2] = tested on: S. aureus, B. subtilis, E. coli, C. albicans and A. niger; assay: Average antimicrobial activity; details: mean of five pMIC values
HeLa cells = assay: Cytotoxicity in uninfected cell cultures; details: cell morphology
In short: as §2

SMILES | EC50 (Feline Herpes virus) | pMICaf (C. albicans and A. niger) | EC50 (Reovirus-1) | pMICca (Candida albicans) | pMICan (Aspergillus niger) | pMICab [1] | pMICec (Escherichia coli) | EC50 (Para-influenza-3 virus) | pMICbs (Bacillus subtilis) | Minimum cytotoxic concentration (HEL cells) | pMICsa (Staphylococcus aureus) | Minimum cytotoxic concentration (Vero cells) | pMICam [2] | Cytotoxicity Minimum cytotoxic concentration (HeLa cells)
O=C(c1ccccc1Cl)n1c(-c2ccc(S(=O)(=O)O)cc2)nc2ccccc21 [Compound 4] | > 100 µg/mL | 1.37 | > 100 µg/mL | 1.52 | 1.22 | 2.11 | 2.42 | > 100 µg/mL | 1.82 | >100 µg/mL | 2.09 | >100 µg/mL | 1.81 | >100 µg/mL
O=C(c1cccnc1)n1c(-c2ccc(S(=O)(=O)O)cc2)nc2ccccc21 [Compound 15] | > 100 µg/mL | 1.62 | > 100 µg/mL | 1.75 | 1.48 | 2.22 | 2.39 | > 100 µg/mL | 2.13 | >100 µg/mL | 2.13 | >100 µg/mL | 1.98 | >100 µg/mL
O=C(c1ccccc1)n1c(-c2ccc(S(=O)(=O)O)cc2)nc2ccccc21 [Compound 2] | > 100 µg/mL | 1.63 | > 100 µg/mL | 1.78 | 1.48 | 2.11 | 2.12 | > 100 µg/mL | 2.12 | >100 µg/mL | 2.08 | >100 µg/mL | 1.92 | >100 µg/mL
O=C(c1ccccc1O)n1c(-c2ccc(S(=O)(=O)O)cc2)nc2ccccc21 [Compound 16] | > 100 µg/mL | 1.50 | > 100 µg/mL | 1.50 | 1.50 | 2.15 | 2.26 | > 100 µg/mL | 2.10 | >100 µg/mL | 2.10 | >100 µg/mL | 1.89 | >100 µg/mL
Nc1ccccc1C(=O)n1c(-c2ccc(S(=O)(=O)O)cc2)nc2ccccc21 [Compound 1] | > 4 µg/mL | 1.60 | > 4 µg/mL | 1.70 | 1.50 | 2.08 | 2.40 | > 4 µg/mL | 2.03 | >100 µg/mL | 1.80 |  | 1.89 | ≥20 µg/mL
O=C(c1ccc(Cl)cc1)n1c(-c2ccc(S(=O)(=O)O)cc2)nc2ccccc21 [Compound 5] | > 100 µg/mL | 1.37 | > 100 µg/mL | 1.52 | 1.22 | 2.22 | 2.42 | > 100 µg/mL | 2.13 | >100 µg/mL | 2.12 | >100 µg/mL | 1.88 | >100 µg/mL
CCCCCCCCCCCCCCCC(=O)n1c(-c2ccc(S(=O)(=O)O)cc2)nc2ccccc21 [Compound 19] | > 100 µg/mL | 1.61 | > 100 µg/mL | 1.61 | 1.61 | 2.02 | 1.61 | > 100 µg/mL | 2.23 | >100 µg/mL | 2.23 | >100 µg/mL | 1.86 | >100 µg/mL
O=C(c1ccc(O)cc1O)n1c(-c2ccc(S(=O)(=O)O)cc2)nc2ccccc21 [Compound 7] | > 100 µg/mL | 1.37 | > 100 µg/mL | 1.52 | 1.22 | 2.32 | 2.42 | > 100 µg/mL | 2.42 | 100 µg/mL | 2.12 | >100 µg/mL | 1.94 | >100 µg/mL
OC(Cn1cncn1)(Cn1cncn1)c1ccc(F)cc1F [Fluconazole, fluconazole, reference compound] |  | 2.64 |  | 2.64** | 2.64** |  |  |  |  |  |  |  |  | 
COc1ccc(C(=O)n2c(-c3ccc(S(=O)(=O)O)cc3)nc3ccccc32)cc1 [Compound 8] | > 100 µg/mL | 1.36 | > 100 µg/mL | 1.51 | 1.21 | 2.12 | 2.12 | > 100 µg/mL | 2.12 | >100 µg/mL | 2.12 | >100 µg/mL | 1.82 | >100 µg/mL
CCCCCCCC/C=C/CCCCCCCC(=O)n1c(-c2ccc(S(=O)(=O)O)cc2)nc2ccccc21 [Compound 18, 4-(1-octadec-9-enoyl-1H-benzoimidazol-2-yl)-benzenesulfonic acid] | > 100 µg/mL | 1.79 | > 100 µg/mL | 1.94 | 1.63 | 2.11 | 1.85 | > 100 µg/mL | 2.24 | >100 µg/mL | 2.24 | >100 µg/mL | 1.98 | >100 µg/mL
C=C(C)C(=O)n1c(-c2ccc(S(=O)(=O)O)cc2)nc2ccccc21 [Compound 14] | > 100 µg/mL | 1.29 | > 100 µg/mL | 1.44 | 1.14 | 1.84 | 2.04 | > 100 µg/mL | 1.74 | >100 µg/mL | 1.74 | >100 µg/mL | 1.62 | >100 µg/mL
C/C=C/C(=O)n1c(-c2ccc(S(=O)(=O)O)cc2)nc2ccccc21 [Compound 12] | > 100 µg/mL | 1.14 | > 100 µg/mL | 1.44 | 0.84 | 1.85 | 1.85 | > 100 µg/mL | 1.85 | >100 µg/mL | 1.85 | >100 µg/mL | 1.57 | >100 µg/mL
Nc1ccc(C(=O)n2c(-c3ccc(S(=O)(=O)O)cc3)nc3ccccc32)cc1 [Compound 3] | > 100 µg/mL | 1.35 | > 100 µg/mL | 1.20 | 1.50 | 2.00 | 2.10 | > 100 µg/mL | 1.80 | >100 µg/mL | 2.10 | >100 µg/mL | 1.74 | >100 µg/mL
O=C(c1ccc([N+](=O)[O-])cc1)n1c(-c2ccc(S(=O)(=O)O)cc2)nc2ccccc21 [Compound 9, 4-[1-(4-Nitrobenzoyl)-1H-benzoimidazol-2-yl]-benzenesulfonic acid] | > 100 µg/mL | 1.83 | > 100 µg/mL | 2.13 | 1.53 | 2.43 | 2.43 | > 100 µg/mL | 2.43 | >100 µg/mL | 2.43 | >100 µg/mL | 2.19 | >100 µg/mL
O=C(c1cccc(O)c1)n1c(-c2ccc(S(=O)(=O)O)cc2)nc2ccccc21 [Compound 6] | > 100 µg/mL | 1.35 | > 100 µg/mL | 1.50 | 1.20 | 2.22 | 2.40 | > 100 µg/mL | 2.15 | >100 µg/mL | 2.10 | >100 µg/mL | 1.87 | >100 µg/mL
O=C(O)c1cn(C2CC2)c2cc(N3CCNCC3)c(F)cc2c1=O [Ciprofloxacin, ciprofloxacin, reference compound] |  |  |  |  |  | 2.61 | 2.61* |  | 2.61* |  | 2.61* |  |  | 

Source: article PMC7115694 (European Journal of Medicinal Chemistry, 2010)
